Molecules are shown by their SMILES.

This is an account of results in ChEMBL document CHEMBL1124473, “Synthesis and antiproliferative effects of novel 5'-fluorinated analogues of 5'-deoxy-5'-(methylthio)adenosine” (J Med Chem, 1989).

The test system of experiment [1] is L1210. Put plainly: Compound was evaluated for its ability to inhibit growth by 50% at 48 hr in L1210 murine leukemia cells. The format is functional, cell-based. The note with it: Mus musculus, L1210, 48 h.
Experiment [2] has as its system L5178Y. The experiment can be described thus: Compound was evaluated for its ability to inhibit growth by 50% at 48 hr in L5178Y murine leukemia cells. The settings on record: Mus musculus. Type of experiment: functional, cell-based.
Experiment [3] has as its system L5178Y. The experiment can be described thus: Inhibition of growth of L5178Y murine leukemia cell line in percent of control at 200 uM. The format is functional, Mus musculus. Also noted: scale not given: the % may be the effect or the level left. A digest of the protocol:
(§1)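 Cultures in RPMI 1640 with 10% Nu Serum IV and HEPES/MOPS buffer, treated at 0 h with the listed concentration from DMSO stock diluted in serum-free medium. Cell number by electronic particle counting after 48 h, expressed as % of untreated control. Average of at least three separate experiments.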

Experiment [4] has as its system L5178Y. The experiment can be described thus: Compound was evaluated for effect on polyamine pools in the L5178Y murine leukemia cell lines by the inhibition of spermidine synthase at 200 uM. The format is functional, Mus musculus.
The subject of experiment [5] is L1210. The experiment can be described thus: Compound was evaluated for effect on polyamine pools in the L1210 murine leukemia cell lines by the inhibition of put at 200 uM. The format is functional, Mus musculus.
In experiment [6] the test system is L1210. The experiment can be described thus: Compound was evaluated for effect on polyamine pools in the L1210 murine leukemia cell lines by the inhibition of spermidine synthase at 200 uM. The format is functional, Mus musculus.
Experiment [7] has as its system L5178Y. Put plainly: Compound was evaluated for effect on polyamine pools in the L5178Y murine leukemia cell lines by the inhibition of spermine synthase at 200 uM. Type of experiment: functional, Mus musculus.
Experiment [8] concerns the target T1, S-methyl-5'-thioadenosine phosphorylase (Mus musculus, UniProt Q9CQ65).
T1 sequence (Q9CQ65 whole entry): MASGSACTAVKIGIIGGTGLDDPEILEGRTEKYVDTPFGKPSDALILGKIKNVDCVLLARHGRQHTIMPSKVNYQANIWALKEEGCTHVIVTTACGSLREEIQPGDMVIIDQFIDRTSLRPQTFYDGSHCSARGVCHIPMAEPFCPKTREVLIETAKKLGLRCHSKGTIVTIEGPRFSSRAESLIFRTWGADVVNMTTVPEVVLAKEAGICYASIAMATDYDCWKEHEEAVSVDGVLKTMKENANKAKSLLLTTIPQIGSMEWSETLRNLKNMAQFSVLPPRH
The experiment can be described thus: Compound was evaluated for the inhibition of mouse liver MTA phosphorylase. A digest of the protocol: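 Mouse liver enzyme, partially purified (acid precipitation, 65 °C heat step, DEAE-Sephacel). 0.1 mL reaction: 4 μmol potassium phosphate pH 7.4, 0.1 μmol DTT, 20 μg BSA, 50 nmol MTA, ~2 × 10^5 cpm [methyl-3H]MTA; 10 min, 37 °C. Stopped with charcoal/TCA; [3H]MTRP in supernatant counted by liquid scintillation.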

The subject of experiment [9] is L5178Y. Put plainly: Compound was evaluated for effect on polyamine pools in the L5178Y murine leukemia cell lines by the inhibition of put at 200 uM. Type of experiment: functional, Mus musculus.
Experiment [10] has as its system L1210. Put plainly: Inhibition of growth of L1210 murine leukemia cell line in percent of control at 200 uM. The format is functional, Mus musculus. Further details: scale not given: the % may be the effect or the level left. A digest of the protocol: as §1
For experiment [11], the system named is L1210. The experiment can be described thus: Compound was evaluated for effect on polyamine pools in the L1210 murine leukemia cell lines by the inhibition of spermine synthase at 200 uM. The format is functional, Mus musculus.
In experiment [12] the test system is L1210. The experiment can be described thus: Compound was evaluated for effect on polyamine pools in the L1210 murine leukemia cell lines by the inhibition of put at 600 uM. The format is functional, Mus musculus.
In experiment [13] the test system is L1210. Put plainly: Compound was evaluated for effect on polyamine pools in the L1210 murine leukemia cell lines by the inhibition of spermidine synthase at 600 uM. The format is functional, Mus musculus.
Experiment [14] has as its system L5178Y. Put plainly: Compound was evaluated for effect on polyamine pools in the L5178Y murine leukemia cell lines by the inhibition of spermidine synthase at 60 uM. The format is functional, Mus musculus.
For experiment [15], the system named is L5178Y. Put plainly: Compound was evaluated for effect on polyamine pools in the L5178Y murine leukemia cell lines by the inhibition of put at 60 uM. Type of experiment: functional, Mus musculus.
For experiment [16], the system named is L1210. Put plainly: Inhibition of growth of L1210 murine leukemia cell line in percent of control at 600 uM. The format is functional, Mus musculus. Also noted: scale not given: the % may be the effect or the level left. The essentials: as §1
In experiment [17] the test system is L5178Y. The experiment can be described thus: Inhibition of growth of L5178Y murine leukemia cell line in percent of control at 60 uM. The format is functional, Mus musculus. Also noted: scale not given: the % may be the effect or the level left. A digest of the protocol: as §1
The subject of experiment [18] is L5178Y. Put plainly: Compound was evaluated for effect on polyamine pools in the L5178Y murine leukemia cell lines by the inhibition of spermine synthase at 60 uM. Type of experiment: functional, Mus musculus.
In experiment [19] the test system is L1210. Put plainly: Compound was evaluated for effect on polyamine pools in the L1210 murine leukemia cell lines by the inhibition of spermine synthase at 600 uM. The format is functional, Mus musculus.

The term IC50 denotes the midpoint of a concentration-inhibition curve. On to `Nc1ncnc2c1ncn2C1O[C@H](CI)[C@@H](O)[C@H]1O` (stereo not given in full), for which the IC50 in the experiment with L1210 [1] amounted to 300 µM; in the experiment with L5178Y [2] it was 2 µM.

Regarding `CSC(F)[C@H]1OC(n2cnc3c(N)ncnc32)[C@H](O)[C@@H]1O` (stereo not given in full), the IC50 amounted to 2 µM in the experiment with L1210 [1] and 0.7 µM in the experiment with L5178Y [2].

Broadly, the Ki is a dissociation constant, usually derived from enzyme kinetics or from competition with a known ligand. With `Nc1ncnc2c1ncn2C1O[C@H](CSCF)[C@@H](O)[C@H]1O` (stereo not given in full), the Control was determined as 45% in the experiment on L5178Y [3] and 67% in the experiment on L1210 [10]. Moreover, the Activity in the experiment with L5178Y [4] is listed as 2.47 nM (10e6*cells)-1; in the experiment with L1210 [5], 0.62 nM/10e6; with L1210 [6], 2.93 nM (10e6*cells)-1; in the experiment on L5178Y [7], 1.32 nM (10e6*cells)-1; in the experiment with L5178Y [9] it was 0.41 nM (10e6*cells)-1; in the experiment on L1210 [11] it was 0.6 nM (10e6*cells)-1. Also, the IC50 in the experiment on L1210 [1] is 300 µM; with L5178Y [2], 200 µM. Further, the Ki in experiment [8] was found to be 3.3 µM.

In the case of `CSC[C@H]1O[C@@H](n2cnc3c(N)ncnc32)[C@H](O)[C@@H]1O` [METHYLTHIOADENOSINE], the Activity with L1210 [12] is on record as 3.64 nM (10e6*cells)-1; in the experiment on L1210 [13], 1.59 nM (10e6*cells)-1; in the experiment on L5178Y [14], 3.03 nM (10e6*cells)-1; in the experiment on L5178Y [15], 1.24 nM (10e6*cells)-1; with L5178Y [18], 0.47 nM (10e6*cells)-1; in the experiment with L1210 [19] it was 0.2 nM (10e6*cells)-1. Also, the IC50 in the experiment on L1210 [1] stood at 600 µM; in the experiment on L5178Y [2], 60 µM. Besides, the Control with L1210 [16] is 53%; with L5178Y [17], 57%.
